Activity calls are given as the source filed them. No cut-off for these calls is given here.
Legend:
[1] = target: T1, Monoacylglycerol lipase ABHD6 (Mus musculus, UniProt Q8R2Y0)
T1 sequence (Q8R2Y0 whole entry): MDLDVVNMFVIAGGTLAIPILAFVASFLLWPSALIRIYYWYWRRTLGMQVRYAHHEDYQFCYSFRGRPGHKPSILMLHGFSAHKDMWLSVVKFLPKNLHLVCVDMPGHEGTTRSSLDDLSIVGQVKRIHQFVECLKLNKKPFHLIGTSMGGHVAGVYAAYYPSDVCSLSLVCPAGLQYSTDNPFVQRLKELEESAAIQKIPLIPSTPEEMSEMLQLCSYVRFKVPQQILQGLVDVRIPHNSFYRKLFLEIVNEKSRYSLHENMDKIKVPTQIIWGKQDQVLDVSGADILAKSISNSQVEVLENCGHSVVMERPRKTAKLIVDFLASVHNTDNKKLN

[2] = test system: Mus musculus; assay: In vivo inhibition of ABHD6 in C57Bl/6 mouse brain at 1 mg/kg, ip after 4 hrs by HT-10-labelled gel-based competitive ABPP assay; type: functional, organism-based; set-up: dose 1 mg/kg
In short: (§1)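 C57Bl/6 mice dosed i.p. at 0.1, 0.5 or 1 mg kg⁻¹ in 18:1:1 saline/ethanol/PEG40 (ethoxylated castor oil), 10 μL g⁻¹. Killed after 4 hr under isoflurane by cervical dislocation. Brain and liver membrane fractions (100,000 × g) labelled with FP-rhodamine or HT-01 (1 μM, 30 min, 37 °C), then SDS-PAGE and in-gel fluorescence scanning. Liver ABHD6 read from HT-01 gels.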

[3] = test system: Mus musculus; assay: In vivo inhibition of DDH2 in C57Bl/6 mouse liver and bain at 0.1 to 1 mg/kg, ip after 4 hrs by FP-rhodamine-labelled gel-based competitive ABPP assay; type: functional, organism-based
In short: as §1

[4] = test system: Mus musculus; assay: In vivo inhibition of MGLL in C57Bl/6 mouse liver and bain at 0.1 to 1 mg/kg, ip after 4 hrs by FP-rhodamine-labelled gel-based competitive ABPP assay; type: functional, organism-based
In short: as §1

[5] = test system: Mus musculus; assay: In vivo inhibition of PLA2G7 in C57Bl/6 mouse liver and bain at 0.1 to 1 mg/kg, ip after 4 hrs by FP-rhodamine-labelled gel-based competitive ABPP assay; type: functional, organism-based
In short: as §1

[6] = test system: Mus musculus; assay: In vivo inhibition of FAAH in C57Bl/6 mouse liver and bain at 0.1 to 1 mg/kg, ip after 4 hrs by FP-rhodamine-labelled gel-based competitive ABPP assay; type: functional, organism-based
In short: as §1

[7] = test system: Mus musculus; assay: In vivo inhibition of ABHD6 in C57Bl/6 mouse liver at 10 to 40 mg/kg, po after 4 hrs by FP-rhodamine/HT-10-labelled gel-based competitive assay; type: functional, organism-based
[8] = test system: Mus musculus; assay: In vivo inhibition of ABHD6 in C57Bl/6 mouse liver at 5 to 10 mg/kg, ip after 4 hrs by FP-rhodamine/HT-10-labelled gel-based competitive assay; type: functional, organism-based
In short: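 C57Bl/6 mice dosed i.p. at 1–40 mg kg⁻¹ in 18:1:1 saline/ethanol/PEG40, 10 μL g⁻¹, for 4 hr, then killed. Brain and liver membrane proteomes labelled with FP-rhodamine or HT-01 (1 μM, 30 min, 37 °C) and resolved by SDS-PAGE with in-gel fluorescence scanning.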

O=C(N1CCCCC1c1ccccc1)n1cc(-c2ccc(-c3cccc(CO)c3)cc2)nn1 (racemic)
IC50 [1]: 0.24 nM
inhibition [2]: Active

O=C(O)c1cccc(-c2ccc(-c3cn(C(=O)N4CCCCC4Cc4ccccc4)nn3)cc2)c1 (racemic)
inhibition [3]: inactive
inhibition [4]: inactive
inhibition [5]: inactive
inhibition [6]: inactive

O=C(c1cccc(-c2ccc(-c3cn(C(=O)N4CCCCC4c4ccccc4)nn3)cc2)c1)N1CCCCC1 (racemic)
inhibition [7]: Active
inhibition [8]: Active
